Assay outcomes from PubChem BioAssay.
D1 mod: D1 CRE-luciferase signal change, two-sided – cell-based, HEK293 D1, dopamine EC30, D1 allosteric modulator project, primary screen; dopamine EC30 potentiation; actives deviate in either direction; B-score at 10 µM; 58,000 compounds, 5.9% hits; AID 641, 2007;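 active = luminescence count or its row- and column-corrected plate score outside the 99.7% band of the plate's sample wells, on either side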
M1 agonist: M1 muscarinic receptor agonists, primary screen, CHO-M1 cells, Fluo-4 calcium, agonist mode; AID 626, 2007; Fluo-4 calcium fluorescence; hits give high values; 64,000 compounds, 3% hits; Muscarinic acetylcholine receptor M1; B-score at 10 µM;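 active = fluorescence rise, raw or as B-score row- and column-corrected plate score, outside the 99.7% band of its plate's samples, either direction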
S1P3 agonist: human S1P3 receptor agonists, primary screen, cell-based, primary and confirmation, NFAT-BLA reporter; Sphingosine 1-phosphate receptor 3 (Homo sapiens), Q99500; S1P3 NFAT-BLA reporter cells, agonism, FRET ratio; relative to 1 µM S1P, basal subtracted; activation, % at 4.5 µM; 60,000 compounds, 0.1% hits; AID 373, 2006;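 active = activation above the screen-wide mean plus 3 SD, cut at about 4.5% in these data, passing the limit was not always enough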
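material = human S1P3 NFAT-BLA reporter CHO cells | schedule = 4 h compound at 37 °C, 2 h substrate at RT | measured by = fluorescent BLA substrate, ex 405 nm, em 460/535 nm ratio | controls = 1 µM S1P reference | replication = primary once, confirmation triplicate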
S1P1 ag pot: S1P1 agonists and agonism potentiators, primary screen, cell-based, primary and confirmation screens, CRE-bla reporter; Sphingosine 1-phosphate receptor 1 (Homo sapiens), P21453; S1P1 CRE-bla cells, forskolin, beta-lactamase FRET, potentiator mode; S1P1 agonist co-added at EC20, 2 nM; 100% = saturating reference agonist, 0% = basal; activation, % at 9.5 µM; 56,000 compounds, 0.57% hits;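 active = activation above a cutoff set at the mean activation of all tested compounds plus 3 SD, cut at about 54% in these data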;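 also: forskolin at 4 µM as EC80 and the EC20 agonist is SEW2871; 100% = SEW2871 at its EC100 plus forskolin at EC80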
Target sequence (P21453 whole entry, looked up): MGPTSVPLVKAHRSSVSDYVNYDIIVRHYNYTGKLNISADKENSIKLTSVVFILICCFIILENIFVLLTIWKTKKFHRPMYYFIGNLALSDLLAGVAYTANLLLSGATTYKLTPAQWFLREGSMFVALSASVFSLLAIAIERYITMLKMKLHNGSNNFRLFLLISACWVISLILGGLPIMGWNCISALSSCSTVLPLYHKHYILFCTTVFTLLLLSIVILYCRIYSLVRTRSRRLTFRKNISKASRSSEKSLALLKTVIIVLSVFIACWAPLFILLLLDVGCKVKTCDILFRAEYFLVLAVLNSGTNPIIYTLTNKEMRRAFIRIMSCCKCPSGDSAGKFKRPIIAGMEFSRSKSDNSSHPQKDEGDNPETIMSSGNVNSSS
M1 antagonist: antagonists of rat M1 muscarinic receptor; Muscarinic acetylcholine receptor M1 (Rattus norvegicus), P08482; B-score at 10 µM; AID 628, 2007; 64,000 compounds, 3.4% hits; CHO-M1 cells, Fluo-4 calcium, ACh EC80 antagonist mode; hits give low values;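 active = calcium fluorescence response, raw or row-and-column corrected B-score, differing from the plate sample mean either way at a set confidence level, mostly lower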
M1 antag confirm: rat M1 muscarinic receptor antagonists, confirmation, CHO cells, Fluo-4 calcium, duplicate | calcium response (max-min fluorescence) at 10 µM | ACh EC80 antagonism; hits give low values | 1,700 compounds, 43% hits | shares compounds with M1 antagonist | AID 677, 2007;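 active = calcium response below the same-plate mean of wells given acetylcholine alone at its 80%-effect dose, minus 3 SD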;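 also: raw fluorescence intensity difference in arbitrary instrument units and not normalized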
mGluR4 antag: human mGluR4 response to M1 antagonist hits, M1 allosteric modulator project, cell-based, antagonist mode, secondary assay 1 | shares compounds with M1 antagonist | CHO-mGluR4 calcium flux, Fluo-4 fluorescence, glutamate EC80; hits give low values | fluorescence response (max-min) at 10 µM | 1,700 compounds, 0.9% hits;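 active = fluorescence response below the plate's average for near-maximal glutamate wells, less 3 SD of those wells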;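 also: raw unnormalized fluorescence span taken in the window right after glutamate addition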
* marks the source's active call; other numbers are inactive results. Only some compounds are listed: those with a hit (about 11% of all), similar ones and a draw of the others.

`CCOc1ccc(C(=O)N2CCC(C(=O)c3ccc4c(c3)OCCO4)CC2)cc1` gave D1 mod -0.081, M1 agonist 0.033, S1P3 agonist -1, S1P1 ag pot 33 and M1 antagonist 0.36.
`Cc1c(C)[n+](=O)c2c(n1[O-])CCCCC2` gave D1 mod -0.97, M1 agonist -0.85, S1P3 agonist 1, S1P1 ag pot 2 and M1 antagonist 0.27.
Screening CCCCn1c(C(C)NC(=O)CCC)nc2ccccc21 (stereo not given) returned D1 mod 0.6, M1 agonist 0.63, S1P3 agonist -1, S1P1 ag pot -17, M1 antagonist -4.1*, M1 antag confirm 555 and mGluR4 antag 228.
`CCOC(=O)c1ccc(COC(=O)c2cc3ccccc3oc2=O)o1` gave D1 mod 1.4, M1 agonist 0.083, S1P3 agonist -1, S1P1 ag pot 5, M1 antagonist -2.4*, M1 antag confirm 473* and mGluR4 antag 206.
`O=C(Cn1c(NCCCO)nc2ccccc21)c1cccs1` gave D1 mod -0.012, M1 agonist -0.14, S1P3 agonist 0, S1P1 ag pot -14 and M1 antagonist -1.3.
`CC(=O)c1c(C)[nH]c(C(=O)OCC(=O)Nc2ncc(Cl)c(C)c2Cl)c1C` gave D1 mod 1.1, M1 agonist -0.19, S1P3 agonist 0, S1P1 ag pot -12, M1 antagonist -15*, M1 antag confirm 567 and mGluR4 antag 234.
`CC(C)N1C(=O)C2ON(c3ccccc3)C(c3cccs3)C2C1=O` (stereo not given) gave D1 mod -0.023, M1 agonist -0.055, S1P3 agonist 3, S1P1 ag pot -34, M1 antagonist -3.8*, M1 antag confirm 542 and mGluR4 antag 243.
Screening Cc1ccccc1C(=O)N1CCC(C(=O)Nc2ccc(F)cc2)CC1 returned D1 mod 0.37, M1 agonist 0.19, S1P3 agonist -1, M1 antagonist -4.3*, M1 antag confirm 502 and mGluR4 antag 184.
Screening Cc1oc(-c2ccc(Cl)cc2)nc1CN1CCC(C(=O)N2CCN(c3ccccn3)CC2)CC1 returned D1 mod -0.79, M1 agonist 0.48, S1P3 agonist -1, S1P1 ag pot -9, M1 antagonist -3.2*, M1 antag confirm 385 and mGluR4 antag 236.
O=C(c1ccc(S(=O)(=O)N2CCCCC2)cc1)N1CCN(Cc2ccc3c(c2)OCO3)CC1 was read as D1 mod 0.035, M1 agonist 0.059, S1P3 agonist 0, S1P1 ag pot -8 and M1 antagonist -0.61.
`COc1ccc(NC(=O)CSc2nc(C)cc(C(F)(F)F)n2)cc1` gave M1 agonist 0.64, S1P3 agonist 0, S1P1 ag pot -13 and M1 antagonist 0.18.
Screening Clc1cc(Br)ccc1OCCn1ccnc1 returned D1 mod -0.33, M1 agonist 0.84, S1P3 agonist -1, M1 antagonist -3.3*, M1 antag confirm 442* and mGluR4 antag 241.
Screening CCOC(=O)c1nnn(-c2ccccc2C#N)c1C returned D1 mod -0.67, M1 agonist -0.85, S1P3 agonist -1, S1P1 ag pot -1 and M1 antagonist 0.00063.
COc1cccc(NC(=O)CSc2nncn2N)c1 was read as D1 mod -0.97, M1 agonist -0.35, S1P3 agonist 0, S1P1 ag pot -2 and M1 antagonist 0.024.
Screening CCCCN(C)C(=O)C1CCN(C/C(C)=C/c2ccccc2)CC1 returned D1 mod -0.67, M1 agonist -0.6, S1P3 agonist -1, S1P1 ag pot -21, M1 antagonist -4*, M1 antag confirm 520* and mGluR4 antag 222.
`Cc1c(C#N)c(SCC(N)=O)nc2c1CCCC2` gave M1 agonist 0.28, S1P3 agonist -1, S1P1 ag pot -16, M1 antagonist -2*, M1 antag confirm 648 and mGluR4 antag 246.
`Cn1cccc1C(C(=O)NC1CCCCC1)N(C(=O)Cc1cccs1)c1ccc2c(c1)OCCO2` (stereo not given) gave S1P3 agonist -1 and S1P1 ag pot 2.
`CN1CCN(S(=O)(=O)c2ccc(NC(=O)c3cccc(S(=O)(=O)N4CCCC4)c3)cc2)CC1` gave D1 mod 0.8, M1 agonist -0.36, S1P3 agonist -1, S1P1 ag pot -7, M1 antagonist -16*, M1 antag confirm 43* and mGluR4 antag 210.
C[C@H](NC(=O)C1(c2ccccc2)CCN(C(=O)[C@H]2CSCN2C(=O)OC(C)(C)C)CC1)C(=O)O was read as D1 mod 0.026, M1 agonist -0.85, S1P3 agonist -1, S1P1 ag pot 6 and M1 antagonist -0.81.
CC1(C)NC(=O)N(CC(O)Cn2nnc3ccccc32)C1=O (stereo not given) was read as M1 agonist -0.31, S1P3 agonist -2, S1P1 ag pot 1 and M1 antagonist -0.21.
`CCOCCOCN(C#N)c1nc(OC)nc(N(C)C)n1` gave M1 agonist -0.32 and M1 antagonist 1.3.
Screening CN(C)CCNc1nc(-c2ccco2)c2c(c1C#N)CC(C)(C)OC2 returned M1 agonist -0.077, S1P3 agonist 0, S1P1 ag pot -25 and M1 antagonist -0.37.
Screening CCOC(=O)c1n[nH]c2ccccc12 returned M1 agonist 0.95, S1P3 agonist -2, S1P1 ag pot 1 and M1 antagonist 0.26.
For COc1ccc(S(=O)(=O)N2CCN(C3CCCCCCC3)CC2)cc1 the results were D1 mod 0.32, M1 agonist 0.59, S1P3 agonist -1, S1P1 ag pot -10 and M1 antagonist -0.025.
